TAAR1 agonist = human TAAR1 agonists, primary screen, Fluo-8 calcium fluorescence, CHO RD-HGA16 cells. activation, % at 3 µM. Trace amine-associated receptor 1 (Homo sapiens), Q96RJ0. vehicle wells 0%, saturating PEA agonist 100%. 360,000 tested, 0.99% active;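 active = activation above the mean activation of all test compounds in the run plus 3 SD, cut at about 38% in these data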
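Assay system – CHO-derived RD-HGA16 cells with stable Gα16 and human TAAR1 · Compound dosing – one-point dosing at 3 µM (nominal) · Incubation – 17-24 h seeding, 75 min 37 °C dye, 30 min RT · Measured by – kinetic Fluo-8 calcium fluorescence · Control set – DMSO vehicle as 0%, PEA at EC100 as 100% · Repeats – single well for each compound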
CHO parental Ca = ATP-evoked calcium signal inhibitors, parental CHO, primary screen, counter-screen for OX1R antagonist project, cell-based, fluorescence, Fluo-8 calcium dye; parental CHO-K1, ATP-induced calcium, Fluo-8 fluorescence; inhibition, % at 5.6 µM; 330,000 tested, 0.63% active;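 active = inhibition above that plate's mean sample inhibition plus 3 SD, cut at about 26% in these data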;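 also: 0% = ATP-challenged DMSO wells and 100% = DMSO wells without ATP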
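Measured by: calcium-sensitive Fluo-8 fluorescence / Test system: CHO parental line / Controls: ATP-challenged DMSO wells low, unchallenged DMSO wells high / Measure: % inhibition / Compound: single nominal dose of 5.6 µM per compound / Replicates: single well per compound, no replicates / Reagent: ATP as calcium-mobilizing challenge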
GPR7 antagonist = GPR7 receptor antagonists, primary screen, cell-based, fluorescence, single concentration; Neuropeptides B/W receptor type 1 (Homo sapiens), P48145; GPR7-expressing cells, fluorescence antagonist assay; inhibition, % at 4.4 µM; 290,000 tested, 1.1% active; AID 1861, 2009; in the data active = inhibition above about 16%, passing the limit was not always enough;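 also: cells stimulated with the agonist NPW; 0% = agonist with vehicle and 100% = vehicle without agonist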
Target sequence (P48145 whole entry, looked up): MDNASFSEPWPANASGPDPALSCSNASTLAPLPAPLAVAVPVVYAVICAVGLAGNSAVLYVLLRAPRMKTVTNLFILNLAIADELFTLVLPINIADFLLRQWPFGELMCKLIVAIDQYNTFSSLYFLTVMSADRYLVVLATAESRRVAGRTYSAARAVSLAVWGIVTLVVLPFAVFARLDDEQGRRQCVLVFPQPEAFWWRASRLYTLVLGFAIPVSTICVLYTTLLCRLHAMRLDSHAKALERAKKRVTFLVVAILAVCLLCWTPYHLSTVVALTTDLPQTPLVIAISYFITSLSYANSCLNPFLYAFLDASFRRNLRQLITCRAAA
OX1R antag-1 = OX1R (HCRTR1) antagonists, primary screen, fluorescence, CHO/OX1R cells, Fluo-8 calcium, orexin A. 330,000 tested, 0.43% active. Fluo-8 calcium fluorescence. Orexin/Hypocretin receptor type 1 (Homo sapiens), O43613. AID 434989, 2010. inhibition, % at 5 µM;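 active = inhibition above its plate's threshold, mean inhibition of all tested compounds on the plate plus 3 SD, cut at about 37% in these data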;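 also: 0% = orexin A challenge wells and 100% = SB-334867-A antagonist wells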
TAAR1 antagonist = human TAAR1 antagonists, primary screen, Fluo-8 calcium fluorescence, CHO RD-HGA16 cells; Trace amine-associated receptor 1 (Homo sapiens), Q96RJ0; antagonist; inhibition, % at 3 µM; 360,000 tested, 1.5% active;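 active = inhibition above a per-plate cutoff, the mean inhibition of test compounds on that plate plus 3 SD, cut at about 49% in these data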;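 also: 0% = DMSO plus EC80 beta-PEA response and 100% = DMSO alone without agonist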
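Test system – hTAAR1-expressing CHO RD-HGA16 cells, Gα16-coupled · Reagent – β-PEA at EC80 concentration, post-compound challenge · Compound dosing – 3 µM, single point · Timing – 140 s kinetic read after compound, 140 s after agonist · Detection – Fluo-8 intracellular calcium dye fluorescence, real-time kinetic reads · Control set – DMSO and EC80 PEA controls · Repeats – n of 1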
OX1R antag-2 = antagonists of human orexin 1 receptor (OX1R). Orexin/Hypocretin receptor type 1 (Homo sapiens), O43613. OX1R-expressing cells, FRET antagonist read-out. inhibition, % at 6.6 µM. 330,000 tested, 1.8% active. AID 485270, 2010; in the data active = inhibition mostly above about 38%, no sharp cut-off; inactive = mostly below about 40%;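 also: 0% = agonist challenge alone and 100% = reference antagonist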
* hit, by the source's call; · = not tested or not shown. Rows were chosen to be rich in hits. Some 4.6% of all compounds tested hit in one or more screens of this group.

SMILES	TAAR1 agonist	CHO parental Ca	GPR7 antagonist	OX1R antag-1	TAAR1 antagonist	OX1R antag-2
Cc1ccc(S(=O)(=O)N2[C@@H](c3ccc(Br)cc3)C(C(=O)O)=CC[C@H]2c2ccc(C(C)C)cc2)cc1	0.2	74.7*	·	54.2*	3.0	19.8
O=C(CSc1nc2ccc(Cl)cc2[nH]1)NC1CCCc2ccccc21 (configuration not stated)	4.4	-1.4	5.8	-10.3	47.1	73.2*
CCNC(=S)N/N=C/c1ccc(OCC(=O)Nc2ccc(OC)cc2)c(OC)c1	17.4	-2.6	2.7	-1.9	51.1*	5.8
CCOCCCn1c(=N)c(C(=O)NCCN2CCOCC2)cc2c(=O)n3cccc(C)c3nc21	2.2	-6.3	-2.8	-17.5	7.6	56.6*
CSc1nc2nccc(-c3ccc(-c4ccccc4)cc3)n2n1	4.9	-24.8	-4.7	1.0	7.9	43.5*
CC(C)(C)OC(=O)NCCCCCNC(=O)c1nc[nH]c1C(=O)N1CCN(c2ccccc2)CC1	20.6	-11.7	·	-6.0	49.7*	8.4
COc1cc(CCC(=O)Nc2ccc(S(=O)(=O)N3CCCC3)cc2)cc(OC)c1OC	7.1	-20.1	·	-33.8	-21.7	-0.2
CCC(NC(=O)CC[C@H]1O[C@@H](n2cc(C)c(=O)[nH]c2=O)C[C@@H]1O)c1ccccc1 (some centres not stated)	-0.9	-6.6	·	-10.3	8.3	1.4
C=CCOc1cccc(C(=O)N2CCCC(Nc3ccc(F)cc3)C2)c1 (configuration not stated)	3.9	-17.2	-0.8	-18.0	-8.9	25.8
O=[N+]([O-])c1ccc(N=Nc2c(Cl)cc(O)cc2Cl)cc1	3.4	66.6*	62.2*	39.1*	58.8*	58.1*
CNc1nc2cc([N+](=O)[O-])c([N+](=O)[O-])cc2nc1NC	15.8	59.1*	20.6	27.4	8.1	45.4
O=C(Nc1ccccc1)Nc1cc([N+](=O)[O-])ccc1F	41.4*	-5.2	4.6	-0.5	2.8	16.5
COc1ccc(NC(=O)c2cc(-c3cc(Cl)ccc3C)n[nH]2)cc1OC	4.1	·	·	·	33.4	·
Cc1cccc2cc(C3CC(c4ccco4)=NN3S(=O)(=O)c3ccccc3)c(Cl)nc12 (configuration not stated)	2.3	-22.9	-16.7	-34.4	-16.9	12.4
O=C(CN(c1ccc(F)cc1)S(=O)(=O)c1ccccc1)NC1CC2CCC1C2 (configuration not stated)	-2.5	-10.2	6.4	-22.6	-27.2	36.5
C=CCn1c(O)c2ccc(C(=O)N=NC(=O)COc3ccccc3F)cc2c1O	1.3	-15.9	·	-15.3	5.0	57.6*
C=C(CN(C)C)C(=O)c1ccc(OC2OC(COC(C)=O)C(OC(C)=O)C(OC(C)=O)C2OC(C)=O)cc1 (configuration not stated)	13.4	·	·	·	60.1*	·
CN(C(=O)c1ccccn1)c1nnc(-c2ccncc2)s1	·	·	-21.4	·	·	·
CC12CCC3c4cc(CN5CCOCC5)c(O)cc4CCC3C1CCC2=O (configuration not stated)	2.5	·	·	·	-2.7	·
O=C(NCc1cccnc1)C(=O)N/N=C/c1ccccc1[N+](=O)[O-]	10.2	-6.6	-8.7	-5.8	-12.3	19.0
O=S(=O)(Nc1ccccc1Cl)c1ccc(NS(=O)(=O)c2cccs2)cc1	38.0*	1.0	5.1	-5.3	7.8	7.8
COc1cccc(/C=C/C(=O)Nc2cccc(C(C)=O)c2)c1OC	19.6	-8.8	-6.9	-19.8	6.1	15.1
Cc1cc2nsnc2c(S(=O)(=O)N2CCN(C)CC2)c1C	-2.0	-2.5	6.7	-4.9	-4.5	42.0*
COc1ccc(N2CCN(C(=O)NC(=O)c3ccc(Cl)cc3)CC2)cc1	-0.4	-8.9	-14.3	-4.8	-6.4	17.8
Cc1cc(C(=O)Nc2ccc3c(c2)CCC3)ccc1[N+](=O)[O-]	-3.1	-22.3	·	13.0	-22.9	45.3*
C[C@@H]1CNC(=O)c2c(C(=O)Nc3ccc(CNC(=O)OC(C)(C)C)cc3)ncn21	13.1	·	·	·	50.5*	·
